Laboratory results taken from ChEMBL document CHEMBL2086283, “Novel 4-aminoquinoline-pyrimidine based hybrids with improved in vitro and in vivo antimalarial activity” (ACS Med Chem Lett, 2012).
Active and inactive are the calls of the source. The rule behind the calls is not given here.

Columns and labels:
Plasmodium berghei [1] = experiment: Antimalarial activity against Plasmodium berghei infected in mouse assessed as suppression in parasitemia at 100 mg/kg, po administered QD for 3 days measured on day 5 relative to control; format: functional
Method in brief: (§1)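 P. berghei-infected mice, 5 per group, dosed by oral gavage once daily on days 0, 1 and 2 postinfection, with a vehicle control arm. Mice were followed to day 28 postinfection for apparent toxicity, parasitemia and survival. Parasitemia suppression is expressed against mean vehicle-control parasitemia set as 100%, and cure is the number cured per 5 mice.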

Plasmodium berghei [2] = experiment: Antimalarial activity against Plasmodium berghei infected in mouse assessed as suppression in parasitemia at 100 mg/kg, po administered QD for 3 days measured on day 7 relative to control; format: functional; method in brief: as §1
Mus musculus = experiment: Toxicity in mouse infected with Plasmodium berghei assessed as host survival at 100 mg/kg, po administered QD for 3 days measured on day 28; format: organism-based; design: dose 100 mg/kg, route oral; details: in vivo, 72 h
Plasmodium berghei [3] = experiment: Antimalarial activity Plasmodium berghei infected in mouse assessed as mean survival time at 100 mg/kg, po administered QD for 3 days (reference value: 15.2 days); format: functional
Plasmodium berghei [4] = experiment: Antimalarial activity Plasmodium berghei infected in mouse assessed as cure from infection at 100 mg/kg, po administered QD for 3 days measured on day 28; format: functional, organism-based; design: dose 100 mg/kg; method in brief: as §1
Vero [5] = experiment: Cytotoxicity against african green monkey Vero cells up to 60 uM after 48 hrs by neutral red assay; format: cell-based; details: chlorocebus sabaeus
Method in brief: (§2)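 Mammalian cell cytotoxicity was measured as IC50 in Vero (monkey kidney fibroblasts), LLC-PK11 (pig kidney epithelial) and HepG2 (human hepatoma) cells. The highest concentration tested was 60 μM. Values are the mean of two independent experiments ± SD.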

[6] = Cytotoxicity against pig LLC-PK11 cells up to 60 uM after 48 hrs by neutral red assay; format: cell-based, Sus scrofa; details: llc-pk11, 48 h; method in brief: as §2
HepG2 = experiment: Cytotoxicity against human HepG2 cells up to 60 uM after 48 hrs by neutral red assay; format: cell-based; details: hepg2, 48 h; method in brief: as §2
Vero [7] = experiment: Cytotoxicity against african green monkey Vero cells after 48 hrs by neutral red assay; format: cell-based; details: chlorocebus sabaeus; method in brief: as §2
[8] = Selectivity index, ratio of IC50 for african green monkey Vero cells to IC50 for chloroquine-sensitive Plasmodium falciparum D6; format: toxicity, cell-based; details: read-out: Ratio IC50
Method in brief: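 SI is the IC50 for cytotoxicity to Vero cells (monkey kidney fibroblasts) divided by the antimalarial IC50 against the named P. falciparum clone. Cytotoxicity was tested up to 60 μM.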

Plasmodium falciparum = experiment: Antiplasmodial activity against chloroquine-resistant Plasmodium falciparum W2 infected in red blood cells up to 19 uM after 72 hrs by parasitic LDH assay; format: functional, organism-based
Method in brief: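 In vitro P. falciparum growth inhibition (D6 CQ-sensitive clone; W2 CQ-resistant clone). IC50 is the concentration giving 50% growth inhibition. Values are the average of two independent experiments ± SD. Highest concentration tested 19 μM.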

| Compound | Activity (Plasmodium berghei [1]) [%] | Activity (Plasmodium berghei [2]) [%] | Activity (Mus musculus) | MST (Plasmodium berghei [3]) [days] | Activity (Plasmodium berghei [4]) | Activity (Vero [5]) | Activity [6] | Activity (HepG2) | IC50 (Vero [7]) [µM] | selectivity ratio [8] | Activity (Plasmodium falciparum) |
| --- | --- | --- | --- | --- | --- | --- | --- | --- | --- | --- | --- |
| CCN(CC)CCCC(C)Nc1ccnc2cc(Cl)ccc12 (stereo unspecified) [CHLOROQUINE] | 100 | 100 | Non-toxic | 28 | inactive | Non-toxic | Non-toxic | Non-toxic | – | – | – |
| CCc1nc(N)nc(N)c1-c1ccc(Cl)cc1 [PYRIMETHAMINE] | – | – | – | – | – | – | – | – | 18.2 | 1820 | inactive |
